Bioassay records as filed in PubChem BioAssay.
A selection: hits, their analogues and other compounds. The true share with any hit is near 2.3%.
SR-BI HDL uptake = blocks mouse SR-BI lipid uptake from DiI-HDL; ldlA[mSR-BI] CHO cells, DiI-HDL uptake fluorescence, 3 h; inhibition, % at 12.5 µM; 320,000 compounds, 0.96% hits; AID 488896;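 active means mean replicate inhibition of at least 70% and a set share of replicates each scoring 70 or more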;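 further: 0% = median of neutral control wells and 100% = median of positive control wells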
Target sequence (Q61009 whole entry, looked up): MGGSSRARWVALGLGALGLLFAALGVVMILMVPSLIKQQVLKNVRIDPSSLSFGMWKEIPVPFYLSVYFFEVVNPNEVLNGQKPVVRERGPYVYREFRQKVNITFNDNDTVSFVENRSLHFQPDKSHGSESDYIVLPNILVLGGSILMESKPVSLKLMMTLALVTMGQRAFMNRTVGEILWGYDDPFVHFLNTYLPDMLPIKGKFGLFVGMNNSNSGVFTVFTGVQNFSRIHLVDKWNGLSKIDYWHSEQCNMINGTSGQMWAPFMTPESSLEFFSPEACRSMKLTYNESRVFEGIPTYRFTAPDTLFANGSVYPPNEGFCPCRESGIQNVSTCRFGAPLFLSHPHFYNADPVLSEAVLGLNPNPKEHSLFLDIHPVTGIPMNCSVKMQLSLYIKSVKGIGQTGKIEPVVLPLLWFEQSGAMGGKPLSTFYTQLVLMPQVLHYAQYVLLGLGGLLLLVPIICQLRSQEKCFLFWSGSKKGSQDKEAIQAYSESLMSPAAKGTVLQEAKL
ATG4B inh = inhibitors of human ATG4B cysteine protease. Q9Y4P1. ATG4B cleavage of LC3-PLA2, NBD-HPC fluorescence, 1 h. inhibition, % at 8.33 µM. 340,000 compounds, 0.51% hits. AID 504462; in the data active means inhibition above about 40%
CAL PDZ FP-1 = blocks peptide binding to the human CAL PDZ domain | Q9HD26 | purified CAL PDZ, TMR-peptide fluorescence polarization, 1 h | inhibition, % at 24.9 µM | 300,000 compounds, 0.92% hits | AID 602252;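 active means mean inhibition of at least 30% with at least half of replicates also reaching 30%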;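 further: 0% = DMSO neutral control and 100% = excess unlabeled competitor peptide PRC23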
CAL PDZ FP-2 = blocks peptide binding to human CAL PDZ domain | Q9HD26 | purified CAL PDZ, TMR-peptide fluorescence polarization, 1 h | inhibition, % at 20 µM | 330,000 compounds, 0.02% hits;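 active means highest replicate inhibition of at least 40%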;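 further: plate controls were DMSO neutral control wells for no effect and unlabeled competitor peptide control wells for full effect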
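Assay system – tagged CAL PDZ protein CerCALP, purified · Timing – 1 h at RT · Compound – single point, 20 µM · Measured by – fluorescence polarization from S- and P-plane intensities, G-factor corrected · Evaluation – inhibition from polarization loss · Probe or stimulus – TMR reporter peptide T*-PRC34 · Buffer or medium – pH 7.4 phosphate-saline buffer, reducing agent, detergent, IgG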
SR-BI DiI-HDL act = SR-BI HDL lipid transfer activation; CHO ldlA[mSR-BI] cells, DiI-HDL uptake fluorescence, 3 h; 100 = double the neutral-control signal; AID 504775; 320,000 compounds, 0.096% hits; activation, % at 12.5 µM;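 active means mean replicate activation of at least 60% and every replicate at or above 60%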;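 further: 0% = median plate neutral-control signal and 100% = twice that signal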
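Test system: SR-BI-overexpressing, LDLR-lacking CHO cells; Also added: labelled HDL, 10 µg/mL; Measured by: bottom-read cell fluorescence after medium removal, ex 550/em 595 nm; Timing: 3 h uptake period with compound, 37 °C; Buffer or medium: F12, 0.5% BSA, 25 mM HEPES; Doses: single compound concentration, delivered by pin transfer.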
Starred values were filed as active, the others as inactive.

Results for Cc1ccc(NC(=O)c2ccc(Cl)c(S(=O)(=O)Nc3c(C)n(C)n(-c4ccccc4)c3=O)c2)cc1Cl ?
SR-BI HDL uptake: 73*; ATG4B inh: -5; CAL PDZ FP-1: -3; CAL PDZ FP-2: -3; SR-BI DiI-HDL act: -73

What do the screens show for `COc1ccc(C(=O)Nc2ccc(OC)c([N+](=O)[O-])c2)cc1Br`?
SR-BI HDL uptake: 68; ATG4B inh: -21; CAL PDZ FP-1: -4; CAL PDZ FP-2: -2; SR-BI DiI-HDL act: -60

What do the screens show for `O=C(NCc1ccc(Cl)cc1)Nc1ccc(F)cc1`?
SR-BI HDL uptake: -11; ATG4B inh: 8; CAL PDZ FP-1: -5; CAL PDZ FP-2: -3; SR-BI DiI-HDL act: 11

Results for COc1ccc(-c2csc(N(CC3CCCO3)C(=O)c3ccc(C)cc3)n2)cc1 (stereo not given) ?
SR-BI HDL uptake: 77*; ATG4B inh: 5; CAL PDZ FP-1: -4; CAL PDZ FP-2: -1; SR-BI DiI-HDL act: -77

What do the screens show for `CCN=c1scc(C)n1/N=C/c1cc(Br)c(O)c(OC)c1`?
SR-BI HDL uptake: 72*; ATG4B inh: -7; CAL PDZ FP-1: -2; CAL PDZ FP-2: 0; SR-BI DiI-HDL act: -72

What do the screens show for `Oc1c(N=Nc2ccccn2)ccc2ccccc12`?
SR-BI HDL uptake: 134*; ATG4B inh: 1; CAL PDZ FP-1: -2; CAL PDZ FP-2: 0; SR-BI DiI-HDL act: -134

How did CC(C)C(=O)N1CCN(c2ccccc2NC(=S)NC(=O)c2ccco2)CC1 do in these assays?
SR-BI HDL uptake: 81*; ATG4B inh: 2; CAL PDZ FP-1: -2; CAL PDZ FP-2: -2; SR-BI DiI-HDL act: -81

What do the screens show for `CCCCn1c(N)c(N(CCOC)C(=O)c2cnc(C)cn2)c(=O)[nH]c1=O`?
SR-BI HDL uptake: -5; ATG4B inh: 2; CAL PDZ FP-1: 38*; CAL PDZ FP-2: -2; SR-BI DiI-HDL act: 5

What do the screens show for `CC1(C)c2[nH]c3ccccc3c2C[C@H]2C(=O)N(Cc3cccc(F)c3)C(=O)N21`?
SR-BI HDL uptake: 69; ATG4B inh: 6; CAL PDZ FP-1: -2; CAL PDZ FP-2: -1; SR-BI DiI-HDL act: -69

How did CCOc1ccc2nc(SCC(=O)c3ccc(C)s3)sc2c1 do in these assays?
ATG4B inh: -3; CAL PDZ FP-1: -2; CAL PDZ FP-2: -3

How did Cc1ccccc1C(=O)N/N=C1/SCC(=O)N1Cc1ccccc1 do in these assays?
SR-BI HDL uptake: -22; ATG4B inh: -12; CAL PDZ FP-1: -5; CAL PDZ FP-2: -3; SR-BI DiI-HDL act: 22

Results for O=C(N/N=C/c1cccn1-c1ccc([N+](=O)[O-])cc1)c1cccnc1 ?
SR-BI HDL uptake: 89*; ATG4B inh: -11; CAL PDZ FP-1: -3; CAL PDZ FP-2: 1; SR-BI DiI-HDL act: -89

How did COc1ccc(-n2c(=O)c3c4c(sc3n(CC(N)=O)c2=O)CCCCC4)cc1 do in these assays?
SR-BI HDL uptake: -16; ATG4B inh: 2; CAL PDZ FP-1: -5; CAL PDZ FP-2: 1; SR-BI DiI-HDL act: 16

Results for COc1cc(CCC(N)c2cccc(O)c2)cc(OC)c1OC (stereo not given) ?
SR-BI HDL uptake: -11; ATG4B inh: -2; CAL PDZ FP-1: -2; CAL PDZ FP-2: 0; SR-BI DiI-HDL act: 11

What do the screens show for `CN(CC(=O)Nc1cc(C(F)(F)F)ccc1-n1cncn1)Cc1ccccc1N1CCOCC1`?
SR-BI HDL uptake: 12; ATG4B inh: -9; CAL PDZ FP-2: 1; SR-BI DiI-HDL act: -12

Results for COCCNC(=O)C(=O)NCC1OCCN1S(=O)(=O)c1cccs1 (stereo not given) ?
SR-BI HDL uptake: -8; ATG4B inh: -6; CAL PDZ FP-1: -4; CAL PDZ FP-2: -1; SR-BI DiI-HDL act: 8

Results for COc1ccc(C(=O)CCC(=O)Nc2cc(Cl)c(O)c(Cl)c2)cc1 ?
SR-BI HDL uptake: 25; ATG4B inh: 8; CAL PDZ FP-1: -3; CAL PDZ FP-2: 0; SR-BI DiI-HDL act: -25

Results for CC1=NN2C(=N)/C(=C\c3cc(C)n(-c4cccc(C)c4)c3C)C(=O)N=C2S1 ?
SR-BI HDL uptake: 32; ATG4B inh: 17; CAL PDZ FP-2: -1; SR-BI DiI-HDL act: -32

How did O=C(Nc1ccccc1Cl)N1CCN(c2ccc3nnc(-c4ccccc4)n3n2)CC1 do in these assays?
SR-BI HDL uptake: 4; ATG4B inh: -11; CAL PDZ FP-1: 57*; CAL PDZ FP-2: -5; SR-BI DiI-HDL act: -4

How did O=C(Cc1ccccc1)c1c[nH]c(C(=O)C(Cl)(Cl)Cl)c1 do in these assays?
SR-BI HDL uptake: -4; ATG4B inh: -11; CAL PDZ FP-1: 168*; CAL PDZ FP-2: 1; SR-BI DiI-HDL act: 4

How did Cc1ccc(C)c(N(CC(=O)NC2CCCC2)C(=O)CCC(=O)Nc2cc(C)on2)c1 do in these assays?
ATG4B inh: -1; CAL PDZ FP-1: 0; CAL PDZ FP-2: -1

What do the screens show for `Cc1nn2c(-c3cccc(NC(=O)CSc4nc5ccccc5o4)c3)nnc2c2ccccc12`?
SR-BI HDL uptake: 76*; ATG4B inh: -16; CAL PDZ FP-1: -2; CAL PDZ FP-2: -2; SR-BI DiI-HDL act: -76

Results for Cc1sc(NC(=O)c2ccco2)nc1-c1ccc2c(c1)CC(C)N2C(=O)C1CC1 (stereo not given) ?
SR-BI HDL uptake: 79*; ATG4B inh: 5; CAL PDZ FP-1: -5; CAL PDZ FP-2: -1; SR-BI DiI-HDL act: -79

What do the screens show for `CN(C)c1ccc(C(=S)N2CCN(c3ccccc3)CC2)cc1`?
SR-BI HDL uptake: -6; ATG4B inh: 4; CAL PDZ FP-1: 50*; SR-BI DiI-HDL act: 6

How did O=C1CC(SC(=Nc2ccccc2)Nc2ccccc2)C(=O)N1c1cccc(Cl)c1 (stereo not given) do in these assays?
SR-BI HDL uptake: 78*; ATG4B inh: -4; CAL PDZ FP-1: -1; CAL PDZ FP-2: 0; SR-BI DiI-HDL act: -78

Results for CCCCc1ccc(N=N/C(C(=O)Nc2ccc(NC(C)=O)cc2OC)=C(/C)O)cc1 ?
SR-BI HDL uptake: 78*; ATG4B inh: 1; CAL PDZ FP-1: -3; CAL PDZ FP-2: 2; SR-BI DiI-HDL act: -78

How did CC1=C/C(=N\OS(=O)(=O)c2ccccc2)C(C(C)C)=CC1=O do in these assays?
SR-BI HDL uptake: 83*; ATG4B inh: 2; CAL PDZ FP-1: -6; CAL PDZ FP-2: -1; SR-BI DiI-HDL act: -83

How did CCOc1ccccc1C(=O)NCC(=O)OCCCOC(=O)CNC(=O)c1ccccc1OCC do in these assays?
SR-BI HDL uptake: 84*; ATG4B inh: -6; CAL PDZ FP-1: -1; CAL PDZ FP-2: -3; SR-BI DiI-HDL act: -84

How did c1ccc(NCCC2OCC3(CO2)COC(CCNc2ccccc2)OC3)cc1 (stereo not given) do in these assays?
SR-BI HDL uptake: 18; ATG4B inh: -1; CAL PDZ FP-1: -3; CAL PDZ FP-2: 0; SR-BI DiI-HDL act: -18

What do the screens show for `NNC(=O)c1oc2nc(-c3cccs3)cc(-c3ccco3)c2c1N`?
SR-BI HDL uptake: 16; CAL PDZ FP-1: -3; CAL PDZ FP-2: 1; SR-BI DiI-HDL act: -16

Results for O=C(Nc1ccc(-c2csc(Nc3cccc(C(F)(F)F)c3)n2)cc1)c1ccccc1 ?
SR-BI HDL uptake: 97*; ATG4B inh: 0; CAL PDZ FP-1: 3; CAL PDZ FP-2: 0; SR-BI DiI-HDL act: -97
